Compounds with a hit are over-represented: about 3.8% of the library has one in this group of screens.
HSF1 inh = HSF1 inhibition. NIH3T3-HGL HSE-luciferase, MG132-induced, luminescence 8 h; stronger effect = lower value. activity change, negative = inhibition, % at 7.5 µM (by protocol). 300,000 compounds, 0.77% hits. AID 2098;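 active = more than half of replicate wells show activity change below -50%, luminescence cut by over half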;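 also: luciferase reports HSF-1 transcriptional activity via heat shock element; 0% = median of DMSO wells and -100% = zero luminescence signal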
NS3 helicase inh = blocks Hepatitis C virus NS3 helicase unwinding | NS3 helicase DNA unwinding, Cy5 molecular beacon fluorescence | inhibition, % at 10.9 µM | 290,000 compounds, 0.56% hits | AID 1800;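 active = inhibition above the mean of all tested compounds plus 3 SD, set per campaign, cut at about 35% in these data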;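 also: 0% = DMSO wells and 100% = thioflavine S control wells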
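System: NS3 helicase fragment of HCV / Schedule: 1 h at 25 °C / Control set: DMSO alone as 0% and 110 µM thioflavine S as 100% / Reagent: Cy5/quencher beacon DNA duplex and ATP to start / Technique: Cy5 fluorescence / Replication: singlicate / Evaluation: % inhibition of end-to-start signal ratio versus controls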
HSF-1 act = increases HSF-1 driven luciferase reporter signal; NIH3T3-HGL HSF-1 luciferase reporter, MG132, 8 h; 100% = twice DMSO control signal; activation, % at 9 µM; 300,000 compounds, 1.7% hits;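 active = mean replicate activation of at least 50% with a set share of replicates each reaching 50%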;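 also: 0% = median of the neutral control wells and 100% = twice that signal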
HSP90 refold inh = blocks HSP90-mediated luciferase refolding in reticulocyte lysate | 290,000 compounds, 0.91% hits | AID 1789 | Rabbit reticulocyte lysate, luciferase refolding luminescence, 3 h | inhibition, % at 5.6 µM;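 active = inhibition above the screen-wide mean plus 3 SD, computed separately per campaign, cut at about 16% in these data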;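 also: 0% = DMSO wells and 100% = 60 µM geldanamycin wells; inhibitors lower the luminescence because luciferase stays unfolded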
Lipid droplet = modulators of hepatic lipid droplet formation. AML12 mouse hepatocytes, oleate lipid droplets, BODIPY imaging. inhibition, % at 6.5 µM. 240,000 compounds, 0.4% hits;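 active = lipid droplet intensity inhibited by at least 50%, with more than 500 cells counted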
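Assay system: AML12 hepatocytes (mouse) / Also added: 100 µM oleic acid challenge / Times: overnight treatment with compound plus oleate / Detection: high-content imaging of BODIPY-stained droplets and DAPI nuclei / Evaluation: % inhibition of lipid droplet signal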
An asterisk follows results filed as active; ? = inconclusive; · = no result given.

SMILES	HSF1 inh	NS3 helicase inh	HSF-1 act	HSP90 refold inh	Lipid droplet
O=C(CSc1nc2ccccc2o1)NCC1CCCO1 (centres undefined)	-2.2	·	-21.6	·	·
N#Cc1c(NC(=O)/C=C/C(=O)O)sc2c1CCN(Cc1ccccc1)C2	16.1	25.5	58.7*	1.5	8.6
CSc1nnc(NC(=O)c2nc(S(=O)(=O)Cc3ccccc3)ncc2Cl)s1	-26.9	13.4	-27.9	5.3	-32.7
COCc1cc(=O)[nH]c(Nc2nc3ccc(C)cc3o2)n1	171.1	-2.6	209.6*	-1.1	-44.4
CCc1cc(C(c2ccc(OC)c(OC)c2)N2CCOCC2)c(NC(=O)c2ccccc2)s1 (centres undefined)	24.6	1.4	?	-1.5	-20.6
COc1cccc(C(C[N+](=O)[O-])c2c(C)[nH]n(-c3ccccc3)c2=O)c1 (centres undefined)	213.6	2.2	277.6*	42.1*	23.4
COCCn1c(C)cc(C(=O)COC(=O)C2CC(=O)N(CCc3ccc(OC)c(OC)c3)C2)c1C (centres undefined)	-3.1	·	-15.8	·	·
Cn1c(/C=C(\C#N)C(N)=S)ccc1-c1ccc(Br)cc1	·	16.2	·	5.5	1.5
CCOc1ccccc1NC(=O)c1cnc(NS(=O)(=O)c2ccccc2)nc1	-3.7	6.7	-5.0	-1.8	12.1
COc1cccc(/C=N/NC(=S)NC2CC3CC2C2C=CCC32)c1O (centres undefined)	80.6	-5.4	105.0*	-2.7	5.1
CC(=O)Oc1c(Cl)cc(Cl)cc1/C=C/c1ccc2ccccc2n1	119.2	0.1	161.1*	-2.8	·
Cc1ccc2cc(/C=N/NC(=O)c3ccc(F)cc3)c(Cl)nc2c1	-4.1	13.5	-0.2	4.5	-4.6
O=C(CCC(=O)c1ccc(F)cc1)Nc1cccc(C(F)(F)F)c1	-10.5	-4.2	-34.3	-4.3	20.6
CC(C)c1nnc(NC(=O)c2nc(S(=O)(=O)Cc3ccccc3)ncc2Cl)s1	-85.9*	6.5	-86.9	8.4	-33.1
O=C1NC(Cc2c[nH]c3ccccc23)C(=O)N1Cc1ccc(CN2C(=O)NC(Cc3c[nH]c4ccccc34)C2=O)cc1 (centres undefined)	-2.1	-16.4	5.7	-1.0	·
CC1(C)CC(CCN)(Cc2ccccc2Cl)CCO1 (centres undefined)	15.4	-3.5	59.6*	-4.2	1.0
Cc1ccc2c(c1)sc1nc(=O)n(-c3ccccc3)c(=O)n12	31.6	15.9	58.1*	2.7	-13.5
CSCCC(NS(=O)(=O)c1cccc(C(F)(F)F)c1)C(=O)N(C)CCOc1ccc(Cl)cc1 (centres undefined)	33.8	·	65.0*	·	·
Cn1cc([N+](=O)[O-])c(C(=O)NC2CCCCCCC2)n1	-7.1	18.7	-6.5	-1.5	-5.8
O=C(O)C1CC=CCC1C(=O)NCc1ccc(Cl)c(Cl)c1 (centres undefined)	3.4	·	-2.9	·	·
COc1ccc(CNC(=O)COC(=O)c2cccs2)cc1	-6.4	1.7	7.5	15.8	-6.5
Cc1cccc(N2CCN(S(=O)(=O)c3c(C)[nH]c(C)c3C(=O)N3CCCC3)CC2C)c1 (centres undefined)	16.8	-3.6	54.6*	-1.6	-0.6
Cc1ccc(S(=O)(=O)N2CCOC2CNC(=O)C(=O)NCCN(C)C)cc1 (centres undefined)	-6.8	-15.5	0.3	1.5	-6.0
COc1ccc(C2C3=C(CCCC3=O)N(CC(=O)O)C3=C2C(=O)CCC3)cc1Cl	30.4	30.2	76.6*	-0.6	0.4
CCN(Cc1ccccc1)c1ccc(/C=C(\C#N)c2ccccn2)cc1	53.0	-7.2	102.6*	0.3	-5.5
SMILES	HSF1 inh	NS3 helicase inh	HSF-1 act	HSP90 refold inh	Lipid droplet
COc1ccc(/C(=N/Nc2ncnc3ccccc23)C(=O)O)cc1	20.7	-21.0	6.4	3.9	12.4
COc1ccc(C2=NN3C(C2)c2ccccc2OC32C(=O)N(C)c3ccccc32)cc1 (centres undefined)	57.2	0.6	92.3*	-1.3	-12.5
CCOC(=O)c1c(S(=O)(=O)NCC(=O)NCc2ccc(C)cc2)c(C)n(C)c1C	-14.5	10.4	13.3	-3.3	-5.0
Cc1cc(N)n2ncc(-c3ccc(F)cc3)c2n1	21.3	-6.3	32.3	-1.8	9.9
O=C(NCCSCc1ccc(Cl)cc1)c1cccs1	14.7	-25.6	13.5	1.8	1.3
Cc1cc(-c2n[nH]c(=S)n2/N=C/C=C/c2ccco2)n[nH]1	-6.4	30.0	10.5	2.4	-25.0
CCC(NC(=S)NCc1ccccc1)C(=O)O (centres undefined)	-60.3*	2.3	-67.5	-2.1	-6.6
CC(C)CCn1c(N)c(S(=O)(=O)c2cccs2)c2nc3ccccc3nc21	54.1	8.4	104.5*	3.4	-54.5
O=C(/C=C/c1ccccc1Cl)NCc1ccccc1	12.4	0.3	15.3	-3.2	·
COc1cc(/C=C(\C#N)c2nc3ccccc3[nH]2)ccc1Oc1ccc([N+](=O)[O-])cn1	27.9	1.7	62.2*	0.8	·

Bioassay records from PubChem.
